These entries were drawn from the full list.
PGC1a Ac signal – raises PGC1a acetylation signal in U2OS cells. AID 651723. activation, % at 15.6 µM. actives 0.21% (n = 350,000). U2OS PGC1a acetylation AlphaScreen, overnight;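 active = every replicate reaching activation of at least 50%, whatever the mean replicate activation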;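 also: hits raise the AlphaScreen acetylation signal above neutral controls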
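Incubation: overnight compound treatment, 37 °C. System: U2OS cells transduced with flag-tagged PGC1a and GCN5 acetyltransferase. Detection: AlphaScreen lysate read. Compound: single-point compound dosing.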
Each line names hits and unclear results; the compound was inactive in the other large screens.

COc1ccc(-n2c(C)c([N+](=O)[O-])c3ccc(O)c(CN(C)C)c32)cc1	none
Cc1ccccc1NCC(=O)N/N=C/C(Br)=C/c1ccccc1	PGC1a Ac signal 150
COC(=O)C(=Cc1ccc(OCc2ccc([N+](=O)[O-])cc2)c(OC)c1)C(=O)OC	none
COc1ccccc1CN=Cc1[nH]c2ccc(Br)c(Cl)c2c1O	PGC1a Ac signal 52
CN1CCN(C(=O)CSc2nc(-c3cccs3)cc(-c3cccs3)c2C#N)CC1	PGC1a Ac signal 61
CC1OC(CC(=O)O)CC2=C1C(=O)c1c(O)cccc1C2=O (configuration not stated)	none
O=C(CC1S/C(=N/N=C/c2c[nH]c3ccccc23)NC1=O)Nc1ccccc1 (configuration not stated)	none
CCn1c(COc2ccc(=O)n(-c3ccccc3)n2)nnc1SCc1ccc(C)cc1	none
Cc1ccc(Cl)cc1N1CCN(C(=O)CSc2nnc3n2C(C)(C)Cc2ccccc2-3)CC1	PGC1a Ac signal 52
Cc1ccccc1C(=O)Nc1ccc(C(=O)O)cc1NC(=O)c1ccccc1C	none
CCOC(=O)C(NC(=O)c1ccccc1OCC)(Nc1ncccn1)C(F)(F)F (configuration not stated)	PGC1a Ac signal 70.3
O=C(Nc1ccc(F)cc1)N1C[C@@H]2N[C@H](C1)C2c1ccc(/C=C/c2ccccc2)cc1 (some centres not stated)	PGC1a Ac signal 59
C[C@@H]1CN([C@@H](C)CO)C(=O)CCCn2nncc2CO[C@@H]1CN(C)C(=O)NC1CCCCC1	none
COc1ccc(-c2csc(N(CCCN(C)C)C(=O)c3cccs3)n2)cc1	none
C=CCn1c(SCC(=O)NCc2ccccc2)nnc1-c1ccccc1O	none
Nc1c(C(=O)Nc2ccccc2)sc2ncc([N+](=O)[O-])cc12	PGC1a Ac signal 83.6
Cc1cc(-c2ccc(Cl)cc2)n2ncnc2n1	none
Cc1cc(/C=C\c2ccc3cc(N(C)C)ccc3[n+]2C)c(C)n1-c1ccccc1	none
O=C(CNC(=O)c1sc2ccccc2c1Cl)NCc1ccccc1	none
Cn1ccc2cc(OCc3ccccc3)ccc21	PGC1a Ac signal 54
O=C(CC(CC(=O)c1ccc(Br)cc1)c1cccnc1)c1ccc(Br)cc1	none
Cc1ccc2oc(Nc3nc(C)c(C)c(C)n3)nc2c1	none
Cc1cc(C)c(C(=O)/C=C/c2ccc(C(C)C)cc2)c(=O)[nH]1	none
NNS(=O)(=O)c1ccc(Cc2ncc(C(F)(F)F)cc2Cl)s1	none
CC1CC1C(=O)N(C)CC(=O)Nc1cccc(F)c1 (configuration not stated)	PGC1a Ac signal 78
O=C(c1ccco1)N1CCN(c2ncnc3scc(-c4cccs4)c23)CC1	none
Cc1ccc(C(=O)c2cncc(Br)c2)cc1	none
NCCCn1c(C(=O)c2cc(Cl)c(N)c(Cl)c2)c2ccc([N+](=O)[O-])cc2[n+]1[O-]	none
OC[C@H]1O[C@@H](n2cnc3c(NCc4ccco4)ncnc32)[C@H](O)[C@@H]1O	PGC1a Ac signal 72
Cn1c(CCN2CCCCC2)nc2cc(NS(=O)(=O)c3ccccc3)ccc21	PGC1a Ac signal 64
O=C(Nc1cccc(S(=O)(=O)N2CCOCC2)c1)c1ccco1	PGC1a Ac signal 67
CCCNC(=O)c1ccc(COc2ccc(Cl)cc2)o1	none
CC(=O)Nc1cccc(-c2ccnc3c2CC(C)(C(=O)Nc2ccc4c(c2)OCO4)O3)c1 (configuration not stated)	PGC1a Ac signal 70
CC(C)C#Cc1ccc([C@@H]2[C@H]3CN(C(=O)NC4CCCC4)CC(=O)N3[C@H]2CO)cc1	none
O=C(Nc1ccc(N2CCN(Cc3ccccc3F)CC2)cc1)c1ccc([N+](=O)[O-])o1	none
Cc1ccc(-c2ccc3c(c2)O[C@@H](CN(C)C(=O)C2CCCCC2)[C@H](C)CN([C@H](C)CO)S3(=O)=O)cc1	none
Cn1nc(C(=O)N2CCCCC2)c2c1-c1ccccc1S(=O)(=O)C2	none
Cc1ccccc1Oc1cc(-n2ncc(Cl)c(Cl)c2=O)ncn1	none
O=C(Nc1ccccc1)C1=C(c2ccccc2)S(=O)(=O)CCS1(=O)=O	PGC1a Ac signal 104
CC(=O)c1c(-c2ccccc2)[nH]c2ccccc12	PGC1a Ac signal 61
Cc1ccc(CC(=O)Nc2nccs2)cc1	none
CCC(=O)N(C)C[C@@H]1Oc2cc(C#Cc3cccnc3)ccc2S(=O)(=O)N([C@H](C)CO)C[C@H]1C	none
O=C(Cc1ccccn1)NCC[C@H]1CC[C@H](NC(=O)Nc2ccc(C(F)(F)F)cc2)[C@H](CO)O1	none
O=C(C[C@@H]1CC[C@@H](NC(=O)C2CCC2)[C@H](CO)O1)NCC1CC1	none
Cc1ccccc1-c1ccc(C2[C@@H]3CN(C(=O)Nc4cccc(F)c4)C[C@H]2N3)cc1 (some centres not stated)	PGC1a Ac signal 56
C[C@H](CO)N1C[C@H](C)[C@H](CN(C)C(=O)NC2CCCCC2)Oc2cc(C#Cc3cccc(F)c3)ccc2S1(=O)=O	none
COc1ccccc1-c1ccc(C2[C@@H]3CN(S(=O)(=O)c4ccc(C)cc4)C[C@H]2N3)cc1 (some centres not stated)	PGC1a Ac signal 95
CC(=O)NC(=S)Nc1ccc(NC(=O)COc2ccc(Cl)cc2Cl)cc1	PGC1a Ac signal 76
O=C(O)c1ccc2c(c1)OCCCO2	none
CC(C)CCCCCCCCCCCCC(=O)NCC(=O)NC1C(C)OC(Nc2ncnc3nc[nH]c23)C(O)C1O (configuration not stated)	none
CC(C)CCC1=NN(C(=O)c2ccco2)C(O)(C(F)(F)F)C1 (configuration not stated)	none
Cn1nc(-c2ccccc2F)c2cc(C(=O)N3CCN(C(=O)c4ccco4)CC3)sc21	PGC1a Ac signal 82
O=S(=O)(c1ccc(Cl)cc1)c1snnc1-c1ccccc1	none
COC(=O)c1ccc2c(c1)C(C)(C)C(/C=C/c1ccccc1O)=[N+]2C	PGC1a Ac signal 52
Cc1cc(-c2c(C)[nH]n(-c3ccc(Cl)cc3)c2=O)n(-c2ccccc2)n1	none
Cc1ccccc1NC(=O)/C(C#N)=C\c1cc(C)n(-c2ccc(C(=O)O)cc2)c1C	none
Cc1ccccc1CS(=O)(=O)c1nnc([C@H](Cc2ccccc2)NC(=O)OC(C)(C)C)o1	none
CCN(CC)CC#CCOC(c1ccccc1)c1ccccc1	none
CC(C)NC(=O)NCC[C@@H]1CC[C@H](NS(=O)(=O)c2ccc(-c3ccccc3)cc2)[C@@H](CO)O1	PGC1a Ac signal 65.0
CCc1ccc(S(=O)(=O)/N=C2\C=C(Nc3ccc(O)cc3)C(=O)c3ccccc32)cc1	none
Cc1c(Cl)cccc1Nc1ncccc1C(=O)O	none
Cc1c(NC(=O)c2ccccc2NS(=O)(=O)c2ccc(Br)cc2)c(=O)n(-c2ccccc2)n1C	none
O=S(=O)(c1ccc2[nH]ccc2c1)N1CCCCCC1	none
CCOC(=O)C1=C(C)NC(=O)NC1c1ccccc1Cl (configuration not stated)	PGC1a Ac signal 57
COc1ccc(NC(=O)/C(Cl)=C(/Cl)S(=O)Cc2ccc(Cl)cc2)cn1 (configuration not stated)	none
COCC#Cc1cnc2c(c1)C(=O)N([C@H](C)CO)C[C@@H](C)[C@@H](CN(C)C(=O)c1cccnc1)O2	none
CCCNC(=O)COC(=O)c1ccccc1C(=O)c1ccc(Cl)c([N+](=O)[O-])c1	PGC1a Ac signal 127
Cc1cc(C)c(C#N)c(SCC(=O)Nc2nnc(-c3ccccc3)s2)n1	none

Compound activity: PubChem, Broad Institute
